Test system: MS2 coat protein
Assay: apparent Kd, MS2 coat protein; higher = weaker binding; RNA-MaP array; FMN 200 µM where present
Summary of the method: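 Green signal was scaled to red-channel RNA signal and control-cluster median Fmax, and the apparent Kd was taken as the median of filtered per-cluster binding-curve fits. The binding series used SNAP-549-labelled MS2 coat protein from 0.7 or 1.5 nM, doubling to 3 µM, on designs transcribed by stalled E. coli RNA polymerase on Illumina sequencing-chip clusters. Each series ran without and then with constant ligand in 100 mM Tris-HCl pH 7.5, 80 mM KCl, 4 mM MgCl2, BSA, DTT, yeast tRNA and Tween-20.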

[1] = designed as: ON switch for flavin mononucleotide, no ligand
[2] = ligand present: flavin mononucleotide, designed as: ON switch for flavin mononucleotide
[3] = designed as: OFF switch for flavin mononucleotide, no ligand
[4] = ligand present: flavin mononucleotide, designed as: OFF switch for flavin mononucleotide

## UUAUUUAUGUAAGGAUAUCGAUUAUAUACACAUCCUACAUGAGGAUCACCCAUGUUUUAUUUUUUCGAGAAGGUACAUUGUCGG
[1]
  apparent Kd: 51.7 nM
[2]
  apparent Kd: 47.4 nM

## UUCAAAUUCGUAGGAUAUGUAUAUAAUUUCUACAUGAGGAUCACCCAUGUUACCAUUUUUUAGUGACAGAAGGACGUAAUCUAA
[1]
  apparent Kd: 211 nM
[2]
  apparent Kd: 47.6 nM

## UUCAGACAUGAGGAUCACCCAUGUGAGGAUAUGAUGCAGCAGUGGUCUACGCUGUGCAUCAGAAGGCACAUGUG
[3]
  apparent Kd: 140 nM
[4]
  apparent Kd: 32.7 nM

## UUCAUCAGUGAAGGAUAUCUAUGUCCAACAUGAGGAUCACCCAUGUUGAGGAUUACCUAUGUGUAGGAGAAGGUCAAUAUAACU
[1]
  apparent Kd: 6.79 nM
[2]
  apparent Kd: 6.1 nM

## UUCAUGUGAGGAUAUGCGGCGCCAGGCGAGCCUGGCACUGAGCAGAAGGCACAUGAGGAUCACCCAUGUGCUCC
[3]
  apparent Kd: 33.5 nM
[4]
  apparent Kd: 73.5 nM

## UUCCUCGUUGUGAGGAUAUCGUCCGGGUUUUGUUACGAGAAGGCACAUGAGGAUCACCCAUGUUACUUGAUGUU
[3]
  apparent Kd: 19 nM
[4]
  apparent Kd: 64 nM

## UUCCUCUUUGUGAGGAUAUCGUCCGUUUUUUGUUACGAGAAGGCACAUGAGGAUCACCCAUGUUUUUUGUUUUU
[3]
  apparent Kd: 20.4 nM
[4]
  apparent Kd: 68.3 nM

## UUCGAAUUGUAGGAUAUUUUGCCCGAUUGGGCGGGAGAAGGGCAGACAUGAGGAUCACCCAUGUGUCAGGCAGU
[3]
  apparent Kd: 40.8 nM
[4]
  apparent Kd: 40.5 nM

## UUCGGCGCAGGAUAUGCGGUUCUGUGUUGAAUCGGCGCGGGACAUGAGGAUCACCCAUGUAGAAGGGUGUUGGG
[3]
  apparent Kd: 361 nM
[4]
  apparent Kd: 287 nM

## UUCGUGCUGCUUUGCUGUACGAGUACAUGAGGAUCACCCAUGUAGGAUAUGGACAUGAGGAUCACCCAGAAGGAUAUGUGUUGC
[3]
  apparent Kd: 113 nM
[4]
  apparent Kd: 141 nM

## UUCGUGUAAGGAUAUACGACUCAUCCCAAUGGGACGAGCACGUAGAAGGUACAUGAGGAUCACCCAUGUGCUCC
[3]
  apparent Kd: 27.1 nM
[4]
  apparent Kd: 155 nM

## UUCGUGUGACAGAAGGGUCUUUCGGGCUGGGAGGCAGGAUAUGUGACAUGAGGAUCACCCAUGUUGGUAUCGUCUGUGUGUACG
[3]
  apparent Kd: 6.15 nM
[4]
  apparent Kd: 12.8 nM

## UUCUUACAUGAGGAUCACCCAUGUCAGGAUAUCUCCACACUGCGCUUGCGCAGUGUAUAGAGAAGGGACAGGCU
[3]
  apparent Kd: 49.4 nM
[4]
  apparent Kd: 47.5 nM

## UUCUUACAUGAGGAUCACCCAUGUCAGGAUAUCUCCUCACUGCGCUUGCGCAGUGGAUAGAGAAGGGACAGGCU
[3]
  apparent Kd: 56.8 nM
[4]
  apparent Kd: 50.1 nM

## UUCUUACAUGAGGAUCACCCAUGUGUUGUCGUGGGAGGAUAUCCUUGUUCGGUGGCGUUGGGAGAAGGCCUAUGUU
[1]
  apparent Kd: 39.3 nM
[2]
  apparent Kd: 73.2 nM

## UUCUUGGCAGGAUAUGCUUUUUUAGACAUGAGGAUCACCCAUGUGAUUAUUUUUGGUUUUGCAGAAGGGCCUUAAU
[3]
  apparent Kd: 65.4 nM
[4]
  apparent Kd: 87.2 nM

## UUGAUACAUACCUCCAUAAACAUGAGGAUCACCCAUGUAAGUGAGGAUAUAGAUUGUUUAGUAUACUAGAAGGCACUUAGAUAU
[3]
  apparent Kd: 13.1 nM
[4]
  apparent Kd: 11.9 nM

## UUGCGGGAUUGAGGAUAUUGAGUACAUAUGUUUAACAUGAGGAUCACCCAUGUGGGUUGCGGUAUCGAGAAGGUAACUUACUAC
[1]
  apparent Kd: 95.8 nM
[2]
  apparent Kd: 104 nM

## UUGGACGUCGUAGGAUAUAUAGGAUAUUCCUACAUGAGGAUCACCCAUGUUGACAUGGAAGAAGGACAGAAGGACGAUGUCCAU
[1]
  apparent Kd: 27.1 nM
[2]
  apparent Kd: 9.75 nM

## UUGGACGUCGUAGGAUAUGGAGGAUAUUCCUACAUGAGGAUCACCCAUGUUGACAUGGAAGAAGGACAGAAGGACGAUGUCCAU
[1]
  apparent Kd: 10.1 nM
[2]
  apparent Kd: 4.14 nM

## UUGGACGUCGUAGGAUAUGUAGGAUAUUCAUACAUGAGGAUCACCCAUGUUGACAUGGAAGAAGGACAGAAGGACGAUGUCCAU
[1]
  apparent Kd: 8.63 nM
[2]
  apparent Kd: 4.56 nM

## UUGGACGUCGUAGGAUAUGUAGGAUAUUCCUACAUGAGGAUCACCCAUGUUGACAUGGAAGAAGGACAGAAGCACGAUGUCCAU
[1]
  apparent Kd: 199 nM
[2]
  apparent Kd: 5.35 nM

## UUGGACGUCGUAGGAUAUGUAGGAUAUUCCUACAUGAGGAUCACCCAUGUUGACAUGGAAGAAGGACAGAAGGACCAUGUCCAU
[1]
  apparent Kd: 451 nM
[2]
  apparent Kd: 14.8 nM

## UUGGACGUCGUAGGAUAUGUAGGAUAUUCCUACAUGAGGAUCACCCAUGUUGACAUGGAAGAAGGACAGAAGGACGAGGUCCAU
[1]
  apparent Kd: 241 nM
[2]
  apparent Kd: 4.93 nM

## UUGGACGUCGUAGGAUAUGUAGGAUAUUCCUACAUGAGGAUCACCCAUGUUGACAUGGAAGAAGGACAGAAGGACGAUGUCCAU
[1]
  apparent Kd: 566 nM
[2]
  apparent Kd: 14.2 nM

## UUGGACGUCGUAGGAUAUGUAGGAUAUUCCUACAUGAGGAUCACCCAUGUUGACAUGGAAGAAGGACAGAAGGACGGUGUCCAU
[1]
  apparent Kd: 241 nM
[2]
  apparent Kd: 4.54 nM

## UUGGACGUCGUAGGAUAUGUAGGAUAUUCCUACAUGAGGAUCACCCAUGUUGACAUGGAAGAAGGACAGAAGGAGGAUGUCCAU
[1]
  apparent Kd: 303 nM
[2]
  apparent Kd: 7.18 nM

## UUGGACGUCGUAGGAUAUGUAGGAUAUUCCUACAUGAGGAUCACCCAUGUUGACAUGGAAGAAGGACAGAAGUACGAUGUCCAU
[2]
  apparent Kd: 5.6 nM

## UUGGACGUCGUAGGAUAUGUAGGAUAUUCCUACAUGAGGAUCACCCAUGUUGACAUGGAAGAAGGACAGAAUGACGAUGUCCAU
[1]
  apparent Kd: 374 nM
[2]
  apparent Kd: 5.51 nM

## UUGGACGUCGUAGGAUAUGUAGGAUAUUCCUACAUGAGGAUCACCCAUGUUGACAUGGAAGAAGUACAGAAGGACGAUGUCCAU
[1]
  apparent Kd: 15.9 nM
[2]
  apparent Kd: 4.5 nM

## UUGGACGUCGUAGGAUAUGUAGGAUAUUCCUACAUGAGGAUCACCCAUGUUGACAUGGAAUAAGGACAGAAGGACGAUGUCCAU
[1]
  apparent Kd: 23.4 nM
[2]
  apparent Kd: 5.28 nM

## UUGGACGUCGUAGGAUAUGUAGGAUAUUCCUACAUGAGGAUCACCCAUGUUGACAUGGCAGAAGGACAGAAGGACGAUGUCCAU
[1]
  apparent Kd: 938 nM
[2]
  apparent Kd: 129 nM

## UUGGACGUCGUAGGAUAUGUAGGAUAUUGCUACAUGAGGAUCACCCAUGUUGACAUGGAAGAAGGACAGAAGGACGAUGUCCAU
[1]
  apparent Kd: 43.8 nM
[2]
  apparent Kd: 5.59 nM

## UUGGCAACGUAGAAGGGUGACAUGAGGAUCACCCAUGUGCCGAUAUUUCUCGAGAUAUGUCGGCCACAGGAUAUACGUGCCAUC
[1]
  apparent Kd: 32.3 nM
[2]
  apparent Kd: 57.9 nM

## UUGGCGCGAUCCUUGGUCUCACAUGAGGAUCACCCAUGUAGAGAGGAUAUGCAUAGGGCCCAAUGGCAGAAGGCUCUACAUGAG
[3]
  apparent Kd: 67.1 nM
[4]
  apparent Kd: 71.2 nM

## UUGUAAUGAUUAGGAUAUUAUUAAUAGAACUUUAUGAUAUACAUGAGGAUCACCCAUGUUACUUAUAAGAAGGAAUCGUAUUAU
[3]
  apparent Kd: 21.2 nM
[4]
  apparent Kd: 16.8 nM

## UUGUACAUAGGAUAUAGUUGUUUCUACAUGAGGAUCACCCAUGUUAUUCCUCUCUCCCUUCUAGAAGGAUGUUUUU
[3]
  apparent Kd: 40.9 nM
[4]
  apparent Kd: 38 nM

## UUGUUACAUGAGGAUCACCCAUGUGAGGAUAUGGCCCGCCCGGCGUGAGCUGGUUUUGUCAGAAGGCGCGUGGG
[3]
  apparent Kd: 111 nM
[4]
  apparent Kd: 159 nM

## UUGUUACAUGAGGAUCACCCAUGUGAGGAUAUGGUUCGGUACUGUCAUGUCGCGUACUCCAGAAGGCACAUGUU
[3]
  apparent Kd: 97.1 nM
[4]
  apparent Kd: 303 nM

## UUGUUAGGGAGAGGAUAUUGACAUGAGGAUCACCCAUGUAUUUGGGAGUGUUUACUGAAUUCUCACGAGAAGGCUUACAAAUUU
[3]
  apparent Kd: 584 nM
[4]
  apparent Kd: 534 nM

## UUGUUAUAUGUAGGAUAUGCAUAUUAUUAUUAUGCAGAAGGACAUGAGGAUCACCCAUGUAUAUUAUUGUUAUAUGUUAUAUAU
[3]
  apparent Kd: 23 nM
[4]
  apparent Kd: 25.4 nM

## UUGUUAUAUGUAGGAUAUGCAUAUUAUUAUUAUGCAGAAGGACAUGAGGAUCACCCAUGUAUAUUGUUAUUAUAUAUUAUAUAU
[3]
  apparent Kd: 24.2 nM
[4]
  apparent Kd: 32.5 nM

## UUGUUAUGUGUAGGAUAUGCAUAUUAUUAUUAUGCAGAAGGACAUGAGGAUCACCCAUGUGUAUUGUUAUUAUAUAUUAUAUAU
[3]
  apparent Kd: 22.8 nM
[4]
  apparent Kd: 30.5 nM

## UUGUUGUAUGUAGGAUAUGCAUAUUAUUAUUAUGCAGAAGGACAUGAGGAUCACCCAUGUGUAUUAUUAUUAUAUAUUAUAUAU
[3]
  apparent Kd: 25.5 nM
[4]
  apparent Kd: 44.1 nM

## UUGUUGUAUGUAGGAUAUGCGUGUUAUUAUUAUGCAGAAGGACAUGAGGAUCACCCAUGUGUAUUAUUAUUAUAUAUUAUAUAU
[3]
  apparent Kd: 21.5 nM
[4]
  apparent Kd: 19.6 nM

## UUUAAACAGUCAGGAUAUGUAACGCACAACGGCGCAGAAGGGACAUGAGGAUCACCCAUGUUAUGGUUCUGGUACUAUGACGUU
[3]
  apparent Kd: 18.4 nM
[4]
  apparent Kd: 22.9 nM

## UUUAAACAUGAGGAUCACCCAUGUCGUUCAAAUCAAGGAUAUCAAGCGUGUGAGCACACUUGAGAAGGUGAAGCUC
[1]
  apparent Kd: 31 nM
[2]
  apparent Kd: 60.8 nM

## UUUAAGCUCACAUGAGGAUCACCCAUGUCCGUUCGCCCGGACAGAAGGCACCCAUGACAAUGCGGUGAGGAUAUGUCAGCAAGG
[1]
  apparent Kd: 120 nM
[2]
  apparent Kd: 13.1 nM

## UUUAAUUUGUAGAAGGACGACUAUUAAUAUUUCGUAGGAUAUACUAUUUACAUGAGGAUCACCCAUGUUUAAAUGGAACAAUGU
[3]
  apparent Kd: 8.35 nM
[4]
  apparent Kd: 12.4 nM

## UUUACAUGAGGAUCACCCAUGUCUUGAAAGAUUAGUUUUGGUGAGGAUAUACAUGAUAAAGAAUUGUAGAAGGCACUGGGUACA
[1]
  apparent Kd: 258 nM
[2]
  apparent Kd: 124 nM

## UUUAGUUGCGGGCAGGAUAUGUAUUAAAAUACAUGAGGAUCACCCAUGUGCGGGUGUAACACCCGACAGAAGGGCCAAUCGCGAC
[1]
  apparent Kd: 388 nM
[2]
  apparent Kd: 28.6 nM

## UUUAUAAAGGUAGGAUAUUGUAUUAUAAUUAAAUAAGAAGGAUCUCACAUGAGGAUCACCCAUGUAAGAGGAUCACCCAUGUAU
[3]
  apparent Kd: 8.68 nM
[4]
  apparent Kd: 9.25 nM

## UUUAUAAAUUAGAAGGCGAGAUAAAAUACAAUAGACAUGAGGAUCACCCAUGUGUACCCAUGUUUUGAGGAUAUAGUCAUAUAU
[1]
  apparent Kd: 804 nM
[2]
  apparent Kd: 536 nM

## UUUAUAAAUUAGAAGGCGGGAUGAAUUACAAUAGACAUGAGGAUCACCCAUGUGUAUUCAUGUCUUGAGGAUAUAGUCAUAUAU
[1]
  apparent Kd: 271 nM
[2]
  apparent Kd: 110 nM

## UUUAUAUAGUAAGGAUAUGUAUUAUUUCUAUCAACAGAAGGUACUGACAUGAGGAUCACCCAUGUUUUAGUGUGGGCAUGUAGU
[3]
  apparent Kd: 261 nM
[4]
  apparent Kd: 381 nM
